Assay results as given in article PMC3932306 (Journal of natural products, 2013).

Key:
[1] = molecular target: T1, cathepsin L (Homo sapiens, UniProt P07711); test: Reversibility: preincubation-dilution experiment; assay type: biochemical; conditions: preincubation-dilution and activity-probe experiments
Procedure, shortened: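 Preincubation-dilution test: cathepsin L at 100-fold final assay concentration was incubated 30 min with a concentrated test compound in 2 µL. The mix was then diluted 100-fold into assay buffer containing 10 µM Z-FR-AMC, 200 µL final. AMC release was monitored continuously in kinetic mode for 2 h. Activity was compared against a vehicle control.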

[2] = system: murine cathepsin L; conditions: cited from earlier work
[3] = molecular target: T1, cathepsin L; test: Cathepsin L inhibition assay; assay type: biochemical; conditions: for Selectivity Index: IC50 of assayed protease / IC50 cathepsin L
Procedure, shortened: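 Recombinant human cathepsin L (3.0 ng/mL) with 20 µM Z-Phe-Arg-AMC in 50 mM sodium acetate, 100 mM NaCl, 1.0 mM EDTA, 4 mM DTT, pH 5.5, at 25 °C. Fluorescence read at 365/450 nm. Dose-response was […], 3-fold, 333–0.46 nM, in triplicate, with immediate mixing or 30 min enzyme–inhibitor preincubation. Data were scaled to E-64-c/DMSO controls and fitted to a four-parameter logistic model for IC50. Selectivity index = IC50 of the assayed protease / IC50 of cathepsin L for each condition.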

[4] = molecular target: T1, cathepsin L; test: Active-site directed probe; assay type: binding; conditions: 30 min preincubation; enzyme 100 nM
Procedure, shortened: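 Test compound in a 6-point, 3-fold serial dilution (10% DMSO) was preincubated 30 min at room temperature with recombinant human cathepsin L in 100 mM sodium acetate, 1.0 mM EDTA, 4 mM DTT, pH 5.5. CLIK-148 and DMSO served as controls. Biotinylated epoxide probe DCG-04 (10 µM stock) was added for 30 min at room temperature. Samples were denatured at 70 °C for 5 min, run on 12% Bis-Tris SDS-PAGE and blotted to nitrocellulose. Detection used avidin/biotinylated HRP with chemiluminescence.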

[5] = molecular target: human cathepsin H (Homo sapiens, UniProt P09668); test: Selectivity: cathepsin H inhibition; assay type: biochemical; conditions: at the highest assay concentrations
Sequence of human cathepsin H (P09668 116-335 limits assumed, other chains not shown): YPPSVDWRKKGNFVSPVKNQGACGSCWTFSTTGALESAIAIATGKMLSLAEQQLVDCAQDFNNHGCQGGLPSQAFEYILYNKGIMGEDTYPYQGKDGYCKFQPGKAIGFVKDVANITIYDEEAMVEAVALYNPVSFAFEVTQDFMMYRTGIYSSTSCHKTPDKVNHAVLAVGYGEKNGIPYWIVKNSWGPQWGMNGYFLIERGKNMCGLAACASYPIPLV
Procedure, shortened: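 Human cathepsin H (50 ng/mL) in 50 mM potassium phosphate, 3 mM cysteine, 1 mM EDTA, pH 6.4, with 200 µM Arg-AMC substrate. Dose-response ran with 0 min and 30 min enzyme–inhibitor preincubation, otherwise as for the cathepsin L assay, in technical triplicate.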

[6] = system: Plasmodium falciparum falcipain proteases; conditions: cited from earlier work

T1 sequence (P07711 114-333): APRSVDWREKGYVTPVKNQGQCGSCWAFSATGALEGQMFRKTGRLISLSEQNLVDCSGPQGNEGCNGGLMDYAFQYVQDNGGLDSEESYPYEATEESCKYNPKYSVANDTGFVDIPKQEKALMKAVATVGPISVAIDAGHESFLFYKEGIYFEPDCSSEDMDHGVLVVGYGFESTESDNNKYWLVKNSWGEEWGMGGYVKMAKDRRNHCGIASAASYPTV

In the case of `CC[C@H](C)[C@@H](C(=O)O[C@@H](CC(C)C)C(=O)N[C@@H](CC(C)C)C(=O)N[C@@H](C)/C=C/C(=O)N1C(=O)C=C(OC)[C@@H]1C)N(C)C` [compound 1, gallinamide A], the mode of inhibition [1] is listed as “irreversible”, the “inhibition of murine cathepsin L (in words)” value [2] is listed as “moderate inhibition” and the “Selectivity Index” value ([3]; 0 min) is listed as 1. For the same compound, the “Selectivity Index” value ([3]; 30 min) was 1, the inhibition at 3 µg/mL ([3]; read-out: inhibition of cathepsin L) was 97 to 99% and the “concentration giving complete loss of DCG-04 probe labeling” value [4] was 333 nM. For the same compound, the “concentration giving decreased DCG-04 probe labeling” value [4] was 111 nM, the “activity against cathepsin H (in words)” value [5] was “inactive” and the “mode of inhibition of falcipain proteases” value ([6]; based on kinetic model fitting) was “covalent, irreversible inhibitor”. For the same compound, the “inhibition of P. falciparum falcipain proteases (in words)” value [6] was “potent inhibition”.
